From PubChem BioAssay
bCat KO growth: beta-catenin-lacking colon tumor cell growth suppression; HCT116 beta-catenin knockout viability, CellTiter-Glo, 60 h; hits give low values; viability, % at 10 µM; hit rate 1.5% among 140,000;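 active means viability at or under a set limit, the compound median less 4 SD, cut at about 6% in these data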
PTEN del growth: suppresses growth of cells with PTEN deletion; viability, % at 10 µM; hit rate 1.2% among 140,000; HCT116 PTEN-null viability, CellTiter-Glo, 60 h; hits give low values;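 active means viability at or below a set limit, 4 SD under the median of all tested compounds, cut at about 3.7% in these data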;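 further: PTEN knockout HCT116 line with beta catenin targeted HCT116 as companion control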
Dynein cargo inh: blocks dynein driven cargo transport along microtubules. 3617.4 mouse cells, GR-EGFP nuclear translocation imaging; test concentration mostly 20 µM; stimulated with dexamethasone, 1 µM; hits give low values. z-score, hits read low. hit rate 0.47% among 220,000;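 active means plate z-score of nuclear minus cytoplasmic receptor signal below a set negative limit, without overly bright fluorescence or cell loss, cut at about -3.5 in these data, passing the limit was not always enough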;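 further: z-score of nuclear minus cytoplasmic ring GR-EGFP intensity difference per well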
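Buffer or medium: tet-free, stripped-serum medium; reagent: dexamethasone at 1.0 µM final, 30 min; incubation: 48 h induction, 1 h compound, 30 min dex at 37 °C; measured by: formaldehyde fixation, Hoechst nuclear stain, 10x automated fluorescence imaging; read-out: nuclear-to-cytoplasmic GR-EGFP distribution per well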
L major viab: reduces viability of Leishmania major promastigotes; hit rate 9% among 200,000; resazurin fluorescence viability; inhibition, % at 10 µM; AID 1063; in the data active means inhibition above about 50%;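 further: promastigotes grown with compound for 44 hours at 28 °C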
Autophagy mod: modulators of autophagy; MEF GFP-LC3 puncta imaging; test concentration mostly 10 µM; calls only at 10 µM (by protocol); hit rate 0.98% among 190,000; AID 463193;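 active means percentage of spot-positive cells more than 3 SD above its plate mean, without a fluorescence outlier flag or 80% toxicity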
Large screens that a line does not name were inactive. Most compounds without a hit are left out; they make up all but 9.2% or so of the library.

CCN(Cc1ccccc1)S(=O)(=O)c1ccc(S(=O)(=O)N(Cc2ccccn2)Cc2ccco2)cc1	none
Cc1ccc(-c2csc(NC(=O)c3cccc(S(=O)(=O)N4CCN(C)CC4)c3)n2)cc1	none
CCN(CC)S(=O)(=O)c1cc([N+](=O)[O-])ccc1NNC(=O)Nc1ccc(Cl)c(Cl)c1	bCat KO growth 1.4, PTEN del growth 1.0, L major viab 100
C=CCNC(=O)c1cccc(C(F)(F)F)c1	none
CCN(CC)c1ccc2c(C)c(-c3ccc(N)cc3)c(=O)oc2c1	none
OC(COC1CCCCC1)CN1CCN(c2ccccc2)CC1 (stereo not given)	none
Cc1ccc(SCCNS(=O)(=O)c2ccc(F)cc2)cc1	L major viab 53
O=C(Nc1nc(-c2ccc(S(=O)(=O)N3CCCCCC3)cc2)cs1)c1cccs1	none
COc1ccccc1/C=C/C(=O)NCc1ccccn1	none (no result: bCat KO growth, PTEN del growth)
O=C(CCSc1nc(-c2ccco2)cc(C(F)(F)F)n1)N1CCCc2ccccc21	L major viab 76.3
Cc1cc(OCCN2CCCC2)ccc1[N+](=O)[O-]	none
Cc1ccc(SCCc2cc[n+](CC(=O)c3ccccc3)cc2)cc1	none (no result: bCat KO growth, PTEN del growth)
C=CCOc1ccc(CNn2nnnc2N)cc1	none
C/C(=C\c1ccccc1)CN1CCC(C(=O)N2CCCCC2)CC1	none
COc1ccc(/C=N/OCC(=O)NC(c2ccccc2)c2ccccc2)cc1OC	L major viab 100
O=C(COC(=O)c1c(Cl)ccc(Cl)c1Cl)NC(=O)NCc1ccccc1	L major viab 79
O=C(Nc1nc(-c2ccc(S(=O)(=O)N3CCCC3)cc2)cs1)c1cccs1	L major viab 100
N=C1S/C(=C\c2cn[nH]c2-c2ccc(F)cc2)C(=O)N1c1ccccc1F	none
COc1cccc(/C=N/NC(=O)c2c(C)nc3ccc(Br)cn23)c1O	L major viab 100 (no result: bCat KO growth, PTEN del growth)
CCOC(=O)N1CCC(Nc2c(Nc3cccc(CC)c3)c(=O)c2=O)CC1	none
Cc1ccc(-c2n[nH]c(=S)n2/N=C/c2c(C)[nH]n(-c3ccccc3)c2=O)cc1	none (no result: bCat KO growth, PTEN del growth)
COc1ccc(CNC(=O)c2c(N)n(CCCN3CCOCC3)c3nc4ccccc4nc23)cc1	bCat KO growth 1.4, PTEN del growth 1.7, L major viab 87
O=C(Oc1cccc(-n2cnnn2)c1)c1ccccc1Cl	none (no result: bCat KO growth, PTEN del growth)
CCOC(=O)N1CCC2(CC1)NCCc1c2[nH]c2ccccc12	none (no result: bCat KO growth, PTEN del growth, L major viab, Autophagy mod)
CC(=O)c1ccc(OC(=O)CCc2nc3ccccc3s2)cc1	none (no result: bCat KO growth, PTEN del growth)
CC(SCc1ccccc1)C(=O)Nc1ccccc1-c1ccccc1 (stereo not given)	L major viab 57
CCOC(=O)N1CCN(C(=S)Nc2ccc3nc(N4CCN(CC)CC4)cc(C)c3c2)CC1	L major viab 72
O=C(N/N=C\c1cc([N+](=O)[O-])ccc1N1CCOCC1)c1ccccn1	none (no result: bCat KO growth, PTEN del growth)
CCN(CC)Cc1cc(NC2=NS(=O)(=O)c3ccccc32)ccc1OC(=O)C(C)C	L major viab 99
COc1ccc(-c2nnn(CC(=O)N3CCN(c4ccccc4OC)CC3)n2)cc1OC	none (no result: bCat KO growth, PTEN del growth)
Clc1ccc(CN2CCCCCCC2)cc1	none
COC(=O)c1ccc(CN2CCN(CC(C)C)C(CCO)C2)cc1 (stereo not given)	none (no result: bCat KO growth, PTEN del growth, L major viab, Autophagy mod)
Cc1ccc(S(=O)(=O)NCC2(c3ccccc3)CCOCC2)cc1	none (no result: bCat KO growth, PTEN del growth)
Cc1cc(C)n(CC2CC(=O)N(c3ccc(Cl)c(Cl)c3)C2=O)n1 (stereo not given)	none
CCc1nnc(NS(=O)(=O)c2ccc(N=CC3=C(O)CC(C)(C)CC3=O)cc2)s1	none (no result: bCat KO growth, PTEN del growth)
CC1CCC2C(C1)Nc1c(C(=O)O)cccc1C2(C)C (stereo not given)	none (no result: bCat KO growth, PTEN del growth)
COc1ccc(/C=C(\C#N)C(=O)NCCc2ccccc2)cc1OCc1ccccc1	L major viab 96
Cc1nc(SCC(=O)NC(=O)NC(C)C)nc(C)c1C	none (no result: bCat KO growth, PTEN del growth)
OCCC1CN(Cc2ccc(-c3ccco3)cc2)CCN1Cc1ccsc1 (stereo not given)	L major viab 76 (no result: bCat KO growth, PTEN del growth)
O=C(CCN1C(=O)C2C3C=CC(C3)C2C1=O)N1CCN(c2ccc([N+](=O)[O-])cc2)CC1 (stereo not given)	none (no result: bCat KO growth, PTEN del growth)
O=C(CSc1ccccc1)NN1C(=O)c2ccccc2C1=O	none (no result: bCat KO growth, PTEN del growth)
Cc1cc(OCCCCn2ccnc2)cc(C)c1Cl	L major viab 99.0 (no result: bCat KO growth, PTEN del growth)
COc1ccc(-c2[nH]n(-c3ccc([N+](=O)[O-])cc3)c(=O)c2C=NCc2ccccc2)cc1	Autophagy mod active
CCOc1ccc(NC(=S)NCCCn2ccnc2)cc1	L major viab 83
OCc1cn(-c2ccccc2)nc1-c1cccnc1	none
CCN1CCCC1CNC(=O)C(=O)Nc1ccccc1 (stereo not given)	none (no result: bCat KO growth, PTEN del growth)
CCN(CC)c1nc2ccccc2nc1C(C#N)C(=O)NCCc1ccccc1 (stereo not given)	Autophagy mod active
CCC(CC)C(=O)Nc1cc([N+](=O)[O-])ccc1Cl	none
CCc1ccc(OCC(=O)N/N=C/c2cc([N+](=O)[O-])ccc2N2CCOCC2)cc1	L major viab 78
S=C(NCCN1CCOCC1)Nc1cccc2ccccc12	L major viab 67
CCCN(CCC)c1nc2ccccc2nc1C(C#N)C(=O)OC(C)COC (stereo not given)	L major viab 66
O=C(Nc1nncs1)C1c2ccccc2Oc2ccccc21	none
O=C(/C=C/c1ccccc1)NNC(=O)c1cccnc1	none
CCNc1ccc(S(=O)(=O)N(C)C)cc1NCC(=O)Nc1ccccc1F	none
COc1cccc(CN2CCCN(S(=O)(=O)c3ccc(Br)cc3)CC2)c1	L major viab 92.6
CN(C)S(=O)(=O)c1cccc(-c2csc(N/N=C/c3ccco3)n2)c1	none (no result: bCat KO growth, PTEN del growth, L major viab, Autophagy mod)
Cc1sc(N/N=C/c2cccnc2)nc1-c1ccc(Cl)cc1	none
N#Cc1cccc(NC(=O)C2SC(=Nc3ccccc3)C(C(=O)N3CCOCC3)=C2N)c1 (stereo not given)	L major viab 54
Cc1cc(/C=N/n2cnnc2)c(C)n1-c1ccc(OCc2ccc(Cl)cc2)cc1	bCat KO growth 5.3, L major viab 97.8
Cn1nc(-c2ccc(Cl)cc2)c2cc(C(=O)NCCCN3CCCC3)sc21	bCat KO growth 1.5, PTEN del growth 1.7, L major viab 100, Autophagy mod active
CC(C)[N+]1=C2C=CC=CC=C2SC12C([N+](=O)[O-])=CC(=[N+]([O-])[O-])C=C2[N+](=O)[O-] (stereo not given)	none (no result: bCat KO growth, PTEN del growth, L major viab, Autophagy mod)
COC(=O)c1sc2nc(C)cc(C)c2c1N	none (no result: bCat KO growth, PTEN del growth)
O=C(c1cc(-c2ccncc2)nc2ccccc12)N1CCN(S(=O)(=O)/C=C/c2ccccc2)CC1	L major viab 97.5
CCN1C(=O)c2cccc3c(S(=O)(=O)NCCc4c[nH]c5ccccc45)ccc1c23	L major viab 98.8
Cc1cccc(C)c1Oc1nc(-c2ccccc2)ncc1S(=O)(=O)c1ccccc1	L major viab 54
CC(C)=NNc1nc(-c2ccccc2)cs1	L major viab 89
CCCNCc1cc(OC)c(OCc2ccccc2)cc1Br	none (no result: bCat KO growth, PTEN del growth)
COc1ccc(NC(=S)NCCN2CCOCC2)c(OC)c1	none (no result: bCat KO growth, PTEN del growth)
Clc1cc(Br)ccc1OCCn1ccnc1	none
